Measured values published in ChEMBL document CHEMBL3808346, “Optimization of the phenylurea moiety in a phosphoinositide 3-kinase (PI3K) inhibitor to improve water solubility and the PK profile by introducing a solubilizing group and ortho substituents” (Bioorg Med Chem, 2016).
≈ marks a conversion by molar mass, not a printed value.

Experiments:
[1] = target: PI3-kinase p110-alpha/p85-alpha (Homo sapiens, UniProt P42336); assay: Inhibition of human PI3K p110alpha/p85alpha expressed in baculovirus preincubated for 20 mins followed by addition of phosphorylate phosphatidylinositol-4,5-bisphosphate as substrate and ATP measured after 15 mins by AlphaScreen competition assay
Sequence of PI3-kinase p110-alpha/p85-alpha (P27986 whole entry): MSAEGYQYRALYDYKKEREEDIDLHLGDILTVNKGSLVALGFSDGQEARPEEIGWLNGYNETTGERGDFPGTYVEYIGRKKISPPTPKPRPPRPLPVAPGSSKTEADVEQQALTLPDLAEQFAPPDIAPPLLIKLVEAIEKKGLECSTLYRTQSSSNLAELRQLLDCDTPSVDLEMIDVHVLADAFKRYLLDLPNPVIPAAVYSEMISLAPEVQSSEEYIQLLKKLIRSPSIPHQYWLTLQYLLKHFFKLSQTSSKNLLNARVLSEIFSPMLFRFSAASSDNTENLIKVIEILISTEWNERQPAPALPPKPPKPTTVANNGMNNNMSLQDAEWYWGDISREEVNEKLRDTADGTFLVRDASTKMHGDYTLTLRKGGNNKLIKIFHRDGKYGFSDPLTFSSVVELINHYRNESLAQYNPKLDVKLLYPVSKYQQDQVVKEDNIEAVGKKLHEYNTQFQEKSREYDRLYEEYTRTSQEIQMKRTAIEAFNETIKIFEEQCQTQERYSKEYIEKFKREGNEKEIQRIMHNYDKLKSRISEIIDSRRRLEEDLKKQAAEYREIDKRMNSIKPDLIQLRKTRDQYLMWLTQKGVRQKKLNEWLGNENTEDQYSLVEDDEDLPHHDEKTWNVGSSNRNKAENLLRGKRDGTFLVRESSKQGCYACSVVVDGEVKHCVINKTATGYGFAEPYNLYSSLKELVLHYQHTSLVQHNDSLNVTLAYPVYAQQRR
Sequence of PI3-kinase p110-alpha/p85-alpha (P42336 whole entry): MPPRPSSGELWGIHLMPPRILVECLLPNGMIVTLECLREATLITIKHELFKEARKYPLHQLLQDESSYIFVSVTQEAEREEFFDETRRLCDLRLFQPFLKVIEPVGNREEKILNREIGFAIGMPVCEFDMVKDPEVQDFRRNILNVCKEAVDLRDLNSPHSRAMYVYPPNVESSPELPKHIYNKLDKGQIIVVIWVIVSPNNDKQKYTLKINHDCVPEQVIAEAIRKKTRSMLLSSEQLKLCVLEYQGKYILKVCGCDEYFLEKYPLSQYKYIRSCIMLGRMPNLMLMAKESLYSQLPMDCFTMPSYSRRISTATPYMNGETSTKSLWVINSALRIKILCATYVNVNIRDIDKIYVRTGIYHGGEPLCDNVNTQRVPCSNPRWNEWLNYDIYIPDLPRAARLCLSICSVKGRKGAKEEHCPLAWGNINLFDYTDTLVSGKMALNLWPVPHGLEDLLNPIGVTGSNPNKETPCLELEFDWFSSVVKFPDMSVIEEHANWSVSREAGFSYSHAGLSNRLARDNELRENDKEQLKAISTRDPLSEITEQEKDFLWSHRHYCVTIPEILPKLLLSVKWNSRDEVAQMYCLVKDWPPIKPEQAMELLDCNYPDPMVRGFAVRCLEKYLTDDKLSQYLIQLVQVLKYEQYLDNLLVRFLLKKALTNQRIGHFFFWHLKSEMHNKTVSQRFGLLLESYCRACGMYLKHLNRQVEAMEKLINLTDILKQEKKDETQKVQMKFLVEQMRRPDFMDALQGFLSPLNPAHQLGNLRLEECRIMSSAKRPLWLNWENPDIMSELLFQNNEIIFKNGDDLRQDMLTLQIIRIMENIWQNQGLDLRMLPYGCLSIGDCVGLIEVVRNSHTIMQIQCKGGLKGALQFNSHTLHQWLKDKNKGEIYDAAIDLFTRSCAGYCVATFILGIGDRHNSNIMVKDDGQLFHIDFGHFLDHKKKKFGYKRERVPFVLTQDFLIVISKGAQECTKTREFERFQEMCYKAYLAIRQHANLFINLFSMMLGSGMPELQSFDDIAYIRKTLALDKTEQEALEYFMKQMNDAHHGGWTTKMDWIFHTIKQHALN
Procedure, shortened: (§1)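 Purified baculovirus-expressed human p110/p85α preincubated with compound 20 min at room temperature. Then 4 µM PI(4,5)P2 and 10 µM ATP (5 mM Hepes pH 7.5, 2.5 mM MgCl2) added for 15 min at 37 °C. PIP3 product detected by AlphaScreen competition using GST-GRP1, biotin-PIP3 and anti-GST acceptor/streptavidin donor beads, 1 h at room temperature.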

[2] = Solubility of compound in FaSSIF at pH 6.5 by HPLC-UV analysis; format: physicochemical
Procedure, shortened: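 A 4-mM or 1-mM DMSO stock was freeze-dried and the residue taken up in FaSSIF (pH 6.5: sodium taurocholate, lecithin, KH2PO4, KCl, NaOH). Sonicated 10 min, shaken 2 h, centrifuged 10 min at 3000 rpm and filtered. Filtrate measured by HPLC-UV against each compound's calibration curve.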

[3] = Antitumor activity PTEN negative human PC3 cells xenografted into nude mouse assessed as tumor growth inhibition at 6.25 mg/kg, qd administered orally for 11 days; format: functional; conditions: PC-3, po, 264 h, read-out: TGI
Procedure, shortened: (§2)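 PC-3 grown as subcutaneous tumors in nude mice; dosing began (day 0) at about 130 mm3. Four mice per group, randomized to vehicle or drug by oral sonde once daily on days 0–10; vehicle 10% DMSO, 10% Cremophor EL, 15% PEG400, 15% HPCD. TV = (L W²)/2; TGI = [1 − (T − T0)/(C − C0)] × 100; body weight as W/W0 × 100.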

[4] = Cmax in Balb/c nude mouse at 50 mg/kg, po measured after 24 hrs by LC-MS/MS analysis; format: ADME, organism-based; parameters: dose 50 mg/kg, route oral; conditions: in vivo
Procedure, shortened: (§3)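 Female BALB/c-nu mice, n=2 per group, single oral dose of 50 mg/kg given as a solution in 10% DMSO, 10% Cremophor EL, 15% PEG400, 15% HPCD. Heparinized blood drawn at 0.25, 2, 4, 7 and 24 h; plasma stored at –80 °C. Plasma levels by LC–MS/MS; parameters by non-compartmental analysis.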

[5] = Permeability of compound by PAMPA method; format: ADME; conditions: read-out: permeability
[6] = AUC in Balb/c nude mouse at 50 mg/kg, po measured after 24 hrs by LC-MS/MS analysis; format: ADME, organism-based; parameters: dose 50 mg/kg, time < 24 hr, route oral; conditions: in vivo; procedure, shortened: as §3
[7] = target: PI3K p110 beta/p85 alpha (Homo sapiens, UniProt P42338); assay: Inhibition of human PI3K p110beta/p85alpha expressed in baculovirus preincubated for 20 mins followed by addition of phosphorylate phosphatidylinositol-4,5-bisphosphate as substrate and ATP measured after 15 mins by AlphaScreen competition assay; procedure, shortened: as §1
Sequence of PI3K p110 beta/p85 alpha (P27986 whole entry): as the sequence (P27986 whole entry) above
Sequence of PI3K p110 beta/p85 alpha (P42338 whole entry): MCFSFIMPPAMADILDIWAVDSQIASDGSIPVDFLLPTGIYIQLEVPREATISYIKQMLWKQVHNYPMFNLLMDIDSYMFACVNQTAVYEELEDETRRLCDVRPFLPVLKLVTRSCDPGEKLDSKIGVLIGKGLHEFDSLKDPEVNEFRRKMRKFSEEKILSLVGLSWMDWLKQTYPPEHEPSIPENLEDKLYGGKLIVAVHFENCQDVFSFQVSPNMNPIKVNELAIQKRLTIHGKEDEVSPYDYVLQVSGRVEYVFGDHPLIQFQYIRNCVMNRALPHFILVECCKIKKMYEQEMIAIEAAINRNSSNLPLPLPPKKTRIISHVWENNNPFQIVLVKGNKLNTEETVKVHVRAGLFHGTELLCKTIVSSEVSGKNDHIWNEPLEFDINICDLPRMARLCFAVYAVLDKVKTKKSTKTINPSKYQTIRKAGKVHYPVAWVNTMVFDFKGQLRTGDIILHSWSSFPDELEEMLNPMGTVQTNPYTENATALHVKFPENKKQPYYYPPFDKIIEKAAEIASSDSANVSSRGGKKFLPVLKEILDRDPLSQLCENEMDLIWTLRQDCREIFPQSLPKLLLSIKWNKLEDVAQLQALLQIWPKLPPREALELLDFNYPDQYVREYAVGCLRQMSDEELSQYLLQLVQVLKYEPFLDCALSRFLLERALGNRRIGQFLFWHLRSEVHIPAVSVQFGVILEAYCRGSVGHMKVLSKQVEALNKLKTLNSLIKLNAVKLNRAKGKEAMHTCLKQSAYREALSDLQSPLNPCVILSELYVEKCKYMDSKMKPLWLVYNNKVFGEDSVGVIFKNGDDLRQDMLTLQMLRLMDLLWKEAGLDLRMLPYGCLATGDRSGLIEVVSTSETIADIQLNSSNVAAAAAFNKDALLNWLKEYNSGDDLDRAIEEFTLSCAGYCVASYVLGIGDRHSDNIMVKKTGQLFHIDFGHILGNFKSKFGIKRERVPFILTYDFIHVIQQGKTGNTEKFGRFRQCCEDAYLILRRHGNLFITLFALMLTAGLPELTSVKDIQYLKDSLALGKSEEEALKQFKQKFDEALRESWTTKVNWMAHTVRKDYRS

[8] = tested on: Mus musculus; assay: Toxicity in nude mouse xenografted with PTEN negative human PC3 cells assessed as body weight loss; format: organism-based, PC-3; conditions: in vivo; procedure, shortened: as §2
[9] = Metabolic stability in mouse liver microsomes assessed as clearance; format: ADME; conditions: read-out: CLH
[10] = Antiproliferative activity against PTEN negative human PC3 cells measured after 96 hrs by CCK-8 assay; format: functional, cell-based; conditions: PC-3, 96 h
Procedure, shortened: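 PC-3 prostate cells (ATCC) exposed to a range of compound concentrations for 96 hours; growth inhibition read with Cell Counting Kit-8.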

[11] = Metabolic stability in human liver microsomes assessed as clearance; format: ADME; conditions: read-out: CLH

Structure (SMILES) | IC50 [1] | solubility [2] | IC50 [10] | other results
CC(C)c1ccccc1NC(=O)N1CCc2c(-c3cnc(N)nc3)nc(N3CCOCC3)nc21 | 0.081 µM | 0.013 mg/mL (≈ 28.2 µM) | – | –
CCN1CCN(c2cc(F)c(NC(=O)N3CCc4c(-c5cnc(N)nc5)nc(N5CCOCC5)nc43)c(F)c2)CC1 | – | 0.02 mg/mL (≈ 35.3 µM) | 0.058 µM | inhibition in vivo at 6.25 mg/kg [3]: 82%; Cmax [4]: 0.46 µg/mL; Papp [5]: 11 nm/s; AUC at 24 h [6]: 5.68 µg·h/mL; IC50 [7]: 0.007 µM; Activity [8]: Non-toxic; microsomal CLint [9]: 7.6 µL/min/mg; microsomal CLint [11]: 2.2 µL/min/mg
CCN1CCN(C(=O)c2ccc(NC(=O)N3CCc4c(-c5cnc(N)nc5)nc(N5CCOCC5)nc43)c(C)c2)CC1 | 0.026 µM | < 0.018 mg/mL | 0.25 µM | –
CCN1CCN(c2ccc(NC(=O)N3CCc4c(-c5cnc(N)nc5)nc(N5CCOCC5)nc43)c(C)c2)CC1 | – | 0.011 mg/mL (≈ 20.2 µM) | 0.21 µM | –
Cc1nc(N)ncc1-c1nc(N2CCOCC2)nc2c1CCN2c1cccnc1 | 0.26 µM | 0.056 mg/mL (≈ 143 µM) | – | –
Nc1ncc(-c2nc(N3CCOCC3)nc3c2CCN3c2cccnc2)cn1 | – | < 0.012 mg/mL | – | –

The next lines start with results.

IC50 [1] | solubility [2] | Structure (SMILES) | IC50 [10] | other results
0.064 µM | – | CCc1ccccc1NC(=O)N1CCc2c(-c3cnc(N)nc3)nc(N3CCOCC3)nc21 | – | –
0.052 µM | < 0.014 mg/mL | Cc1ccccc1NC(=O)N1CCc2c(-c3cnc(N)nc3)nc(N3CCOCC3)nc21 | – | –
– | < 0.003 mg/mL | Nc1ncc(-c2nc(N3CCOCC3)nc3c2CCN3C(=O)Nc2ccccc2)cn1 | – | Cmax [4]: 0.104 µg/mL; AUC at 24 h [6]: 0.437 µg·h/mL
0.13 µM | < 0.003 mg/mL | CN(C(=O)N1CCc2c(-c3cnc(N)nc3)nc(N3CCOCC3)nc21)c1ccccc1 | – | –
